{"data": "Assay results of several laboratories", "target": "Tyrosine-protein kinase receptor TYRO3 (TYRO3, Homo sapiens, UniProt Q06418)", "One construct used (Q06418 41-890)": "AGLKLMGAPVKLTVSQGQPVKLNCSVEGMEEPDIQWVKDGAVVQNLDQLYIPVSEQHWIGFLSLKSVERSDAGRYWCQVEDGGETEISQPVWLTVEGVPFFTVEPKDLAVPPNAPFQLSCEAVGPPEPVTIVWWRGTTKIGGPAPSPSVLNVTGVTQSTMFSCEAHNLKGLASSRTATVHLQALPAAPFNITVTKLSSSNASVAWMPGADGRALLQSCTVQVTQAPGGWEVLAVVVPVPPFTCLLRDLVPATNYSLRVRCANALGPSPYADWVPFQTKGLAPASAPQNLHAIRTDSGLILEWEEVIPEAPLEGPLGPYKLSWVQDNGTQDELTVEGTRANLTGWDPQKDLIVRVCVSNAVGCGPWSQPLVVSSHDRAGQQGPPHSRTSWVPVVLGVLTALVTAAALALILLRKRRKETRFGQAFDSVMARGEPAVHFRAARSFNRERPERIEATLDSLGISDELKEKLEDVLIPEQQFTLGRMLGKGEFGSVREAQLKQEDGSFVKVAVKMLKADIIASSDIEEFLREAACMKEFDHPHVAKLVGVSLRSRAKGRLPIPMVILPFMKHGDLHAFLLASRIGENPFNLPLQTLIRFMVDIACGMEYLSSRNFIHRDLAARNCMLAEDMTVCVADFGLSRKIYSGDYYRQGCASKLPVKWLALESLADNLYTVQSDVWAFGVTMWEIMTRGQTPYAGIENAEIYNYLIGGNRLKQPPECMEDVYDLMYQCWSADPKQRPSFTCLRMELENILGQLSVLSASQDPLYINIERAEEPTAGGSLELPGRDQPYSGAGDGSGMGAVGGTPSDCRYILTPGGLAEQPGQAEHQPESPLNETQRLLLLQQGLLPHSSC"}
{"Structure (SMILES)": "COc1cc2ncnc(Nc3ccc(Oc4ccccc4)c(C)c3C)c2cc1OC", "test": "enzyme activity, inhibitor", "setting": "1 µM", "measurement": "inhibition", "result": "25%"}
{"Structure (SMILES)": "Cn1c2c(c3ccccc31)C(C#N)C(C)(C)NC2=O (centres unmarked)", "test": "thermal stability, DSF", "setting": "10 µM", "measurement": "ΔTm", "result": "-0.1 °C"}
{"Structure (SMILES)": "Cc1ccc(NC(=O)c2ccc(C)c(C(F)(F)F)c2)cc1C#Cc1nn(C2CCC(O)CC2)c2ncnc(N)c12 (centres unmarked)", "test": "cell-free assay", "setting": "10 µM", "measurement": "remaining signal", "result": "2%"}
{"Structure (SMILES)": "Cc1ccc(C(=O)NCc2ccsc2)cc1C#Cc1cn(C(C)C)c2ncnc(N)c12", "test": "enzyme activity, inhibitor", "setting": "1 µM", "measurement": "activity vs control", "result": "89%"}
{"Structure (SMILES)": "Cc1c(C(=O)O)cc(-c2ccc(C3CCNCC3)cc2)c2ccc(-c3ccc(C(F)(F)F)cc3)cc12", "test": "cell-free assay, competition with immobilised ligand", "setting": "1 µM", "measurement": "remaining binding", "result": "100%"}
{"Structure (SMILES)": "CCOc1cc(-c2nncn2C)ccc1Nc1ncc2cc(C)nc(NCC(C)(C)C)c2n1", "test": "enzyme activity, inhibitor, FRET", "setting": "1 µM", "measurement": "inhibition", "result": "19%"}
{"Structure (SMILES)": "CC(C)c1ccc(NC(=O)c2cccs2)c(-c2nc3ccccc3[nH]c2=O)c1", "test": "enzyme activity, inhibitor", "setting": "1 µM", "measurement": "activity vs control", "result": "103%"}
{"Structure (SMILES)": "CCCOc1ccc(OC)c(F)c1C(=O)c1ccc(C(=O)N[C@@H]2CNC[C@H]2NC(=O)c2ccc3[nH]ncc3c2)cc1", "test": "enzyme activity, inhibitor", "setting": "10 µM", "measurement": "remaining activity", "result": "51%"}
{"Structure (SMILES)": "Cc1nc(N2CC[C@@H](O)C2)ncc1-c1cc(C(F)(F)F)cc2[nH]ncc12", "test": "cell-free assay, competition with immobilised ligand", "setting": "1 µM", "measurement": "remaining binding", "result": "66%"}
{"Structure (SMILES)": "N#CCCc1ccc2c(c1)-c1[nH]c3ccc([N+](=O)[O-])cc3c1CC(=O)N2", "test": "cell-free assay", "setting": "0.5 µM", "measurement": "remaining signal", "result": "94.8%"}
{"Structure (SMILES)": "C[C@@]1(Cc2ccc(C#N)cc2)C(=O)N(c2cc(Cl)cc(Cl)c2)c2ncc(C(=O)NC3(c4nc(C5CCC5)no4)CC3)n21", "test": "cell-free assay, competition with immobilised ligand", "setting": "1 µM", "measurement": "remaining binding", "result": "100%"}
{"Structure (SMILES)": "CC(C)(C)c1nc(-c2cccc(NS(=O)(=O)c3c(F)cccc3F)c2F)c(-c2ccnc(N)n2)s1", "test": "enzyme activity, inhibitor, radiometric", "setting": "1 µM", "measurement": "remaining activity", "result": "90%"}
{"Structure (SMILES)": "Cn1c2c(c3ccc(Cl)c(Cl)c31)C(C#N)C(C)(C)NC2=O (centres unmarked)", "test": "thermal stability, DSF", "setting": "10 µM", "measurement": "ΔTm", "result": "0.5 °C"}
{"Structure (SMILES)": "CCN(CC)CCNC(=O)c1c(C)[nH]c(/C=C2\\C(=O)Nc3ccc(F)cc32)c1C", "test": "cell-free assay", "setting": "0.3 µM", "measurement": "inhibition", "result": "72%"}
{"Structure (SMILES)": "COc1cc2nccc(Oc3ccc(NC(=O)c4c5n(n(-c6ccc(F)cc6)c4=O)CCCC5)cc3)c2cc1OC", "test": "enzyme activity, inhibitor", "setting": "0.1 µM", "measurement": "inhibition", "result": "71%"}
{"Structure (SMILES)": "CN1CCC2(CC1)NC(=O)c1c(c3ccc(Cl)c(Cl)c3n1C)C2C#N (racemic)", "test": "thermal stability, DSF", "setting": "10 µM", "measurement": "ΔTm", "result": "0.7 °C"}
{"Structure (SMILES)": "CCC(=O)N[C@H]1CC[C@@H](C(=O)N(C)c2ccc(-c3nc4ccccc4o3)cc2)C1", "test": "cell-free assay, competition with immobilised ligand", "setting": "1 µM", "measurement": "remaining binding", "result": "92%"}
{"Structure (SMILES)": "CCN(CC)c1ccc(C2=NNC(=O)CC2C)cc1[N+](=O)[O-] (centres unmarked)", "test": "enzyme activity, inhibitor", "setting": "10 µM", "measurement": "remaining activity", "result": "95%"}
{"Structure (SMILES)": "Cc1ccc(Nc2nccc(N(C)c3ccc4c(C)n(C)nc4c3)n2)cc1S(N)(=O)=O", "test": "cell-free assay", "setting": "0.3 µM", "measurement": "inhibition", "result": "26%"}
{"Structure (SMILES)": "O=C(Nc1cnn(-c2csc(C(=O)NC3COC3)c2)c1)Nc1c(F)cccc1Cl", "test": "enzyme activity, inhibitor", "setting": "5 µM", "measurement": "remaining activity", "result": "68.4%"}
{"Structure (SMILES)": "O=C(O)c1cc(-c2ccc(C3CCNCC3)cc2)c2ccc(-c3ccc(C(F)(F)F)cc3)cc2c1", "test": "cell-free assay, competition with immobilised ligand", "setting": "1 µM", "measurement": "remaining binding", "result": "100%"}
{"Structure (SMILES)": "CC/C(=N\\NC(=O)NCc1cccc(O)c1)c1ccc(O)c(C)c1O", "test": "enzyme activity, inhibitor", "setting": "0.1 µM", "measurement": "inhibition", "result": "2.7%"}
{"Structure (SMILES)": "COc1cc(Cl)c(C(=O)N[C@@H](CN[C@H]2CC[C@@H](N)CC2)Cc2ccc(C#N)cc2)cc1-c1ccc(CN[C@H](C)c2ccc(C)cc2)o1", "test": "enzyme activity, inhibitor", "setting": "1 µM", "measurement": "remaining activity", "result": "85%"}
{"Structure (SMILES)": "COCCOc1nc(-c2ccc(Cl)nc2)nc2c1CN(C(=O)c1ncn3ccccc13)CC2", "test": "cell-free assay, competition with immobilised ligand", "setting": "0.1 µM", "measurement": "remaining binding", "result": "100%"}
{"Structure (SMILES)": "CNC(=O)c1cc(Oc2ccc(NC(=O)Nc3ccc(Cl)c(C(F)(F)F)c3)cc2)ccn1", "test": "cell-free assay", "setting": "0.5 µM", "measurement": "remaining signal", "result": "91.7%"}
{"Structure (SMILES)": "CCCOc1ccc([C@@H]2[C@@H](C(=O)O)[C@H](c3ccc4c(c3)OCO4)CN2CC(=O)Nc2c(CC)cccc2CC)cc1", "test": "cell-free assay, competition with immobilised ligand", "setting": "1 µM", "measurement": "remaining binding", "result": "94%"}
{"Structure (SMILES)": "CC(C)(O)[C@H]1CC[C@H](Nc2ccc3ncc(-c4cccc(C(F)(F)F)c4)n3n2)CC1", "test": "enzyme activity, inhibitor", "setting": "1 µM", "measurement": "remaining activity", "result": "22.3%"}
{"Structure (SMILES)": "Nc1cnc(N2CCc3cc(S(=O)(=O)Nc4c(F)cc(Cl)cc4F)cc(N4CCCC4=O)c32)nc1", "test": "cell-free assay, competition with immobilised ligand", "setting": "1 µM", "measurement": "remaining binding", "result": "100%"}
{"Structure (SMILES)": "Cc1cnc(NC2CCOCC2)nc1-n1cnc(C(=O)NC(CN)c2cc(F)cc(Cl)c2)c1 (centres unmarked)", "test": "enzyme activity, inhibitor, radiometric", "setting": "1 µM", "measurement": "remaining activity", "result": "118%"}
